≈ marks a conversion by molar mass, not a printed value.
Legend:
[1] = Solubility of the compound in alphaMEM containing 5% FCS and 1% DMSO by HPLC analysis; format: physicochemical
Method in brief: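 Saturated drug solutions were incubated at 37 °C in αMEM with 5% FCS and 1% DMSO. Dissolved drug was quantified by HPLC.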

HCT-116 [2] = assay: Cytotoxicity against human HCT116 cells incubated for 4 hrs under anaerobic condition measured after 5 days by sulforhodamine B assay; format: functional, cell-based
Method in brief: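 STR-authenticated, mycoplasma-free HCT116 cells in αMEM + 5% FCS were seeded at 700 cells/well and allowed 2 h to attach. Drug was added from DMSO stocks (<1% DMSO) in serial 3-fold dilutions for 4 h, oxic or anoxic (Pd-catalyst anaerobic chamber, medium pre-equilibrated ≥3 days). After washing, cells regrew for 5 days before SRB staining and IC50 determination.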

HCT-116 [3] = assay: Hypoxic cytotoxicity ratio of IC50 for human HCT116 cells under oxic condition to IC50 for human HCT116 cells under anoxic condition
Method in brief: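 HCT116 cells, 700 per well and attached 2 h, got a 4 h exposure to 3-fold serial dilutions (<1% DMSO) under air or in a Pd-catalyst anaerobic chamber with pre-equilibrated medium. Cells were washed, regrown 5 days, and stained with sulforhodamine B to give IC50. HCR = oxic IC50 / anoxic IC50.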

HCT-116 [4] = assay: (§1) Hypoxia radiosensitization activity in human HCT116 cells assessed as survival ratio by measuring ratio of cell survival with 15 Gy radiation in absence to presence of compound at anoxic IC50 preincubated for 1 hr followed by 15 Gy irradiation measured after 10 days by methylene blue staining-based cell counting method; format: functional
Method in brief: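 Anoxic HCT116 cells were seeded at 10^5/well and treated at the anoxic IC50 concentration for 1 h at room temperature. They were irradiated with 15 Gy (60Co, ~2 Gy/min) in a sealed steel box, then plated clonogenically. Colonies of >50 cells were counted […]. SR15 = survival with radiation / survival with drug + radiation.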

HCT-116 [5] = assay: (§2) Hypoxia radiosensitization activity in human HCT116 cells assessed as sensitizer enhancement ratio by measuring ratio of radiation dose for 1% survival in absence to presence of compound at 2.76 mM preincubated for 1 hr followed by irradiation measured after 10 days by methylene blue staining-based cell counting method; format: functional
HCT-116 [6] = assay: as §2, with “method relative to misonidazole” for “method”; format: functional
HCT-116 [7] = assay: as §1, with “with” for “with 15 Gy”, “2.76 mM” for “anoxic IC50”, “6 to 29” for “15”; format: functional
HCT-116 [8] = assay: as §1, with “with” for “with 15 Gy”, “2.76 mM” for “anoxic IC50”, “6 to 29” for “15”, “method relative to misonidazole” for “method”; format: functional
HCT-116 [9] = assay: Cytotoxicity against human HCT116 cells at anoxic IC50 incubated for 1 hr at 21 degC by clonogenic survival assay; settings: hct-116, 1 h
HCT-116 [10] = assay: as §2, with “5” for “2.76”; format: functional
HCT-116 [11] = assay: as §2, with “5” for “2.76”, “method relative to misonidazole” for “method”; format: functional
HCT-116 [12] = assay: as §1, with “with” for “with 15 Gy”, “5 mM” for “anoxic IC50”, “6 to 29” for “15”; format: functional
HCT-116 [13] = assay: as §1, with “with” for “with 15 Gy”, “5 mM” for “anoxic IC50”, “6 to 29” for “15”, “method relative to misonidazole” for “method”; format: functional
HCT-116 [14] = assay: as §1, with “with” for “with 15 Gy”, “2.86 mM” for “anoxic IC50”, “6 to 29” for “15”; format: functional
HCT-116 [15] = assay: as §1, with “with” for “with 15 Gy”, “2.86 mM” for “anoxic IC50”, “6 to 29” for “15”, “method relative to misonidazole” for “method”; format: functional
HCT-116 [16] = assay: as §1, with “with” for “with 15 Gy”, “1.34 mM” for “anoxic IC50”, “6 to 29” for “15”; format: functional
HCT-116 [17] = assay: as §1, with “with” for “with 15 Gy”, “1.34 mM” for “anoxic IC50”, “6 to 29” for “15”, “method relative to misonidazole” for “method”; format: functional

## Cc1ncc([N+](=O)[O-])n1CCS(=O)(=O)NCCCN1CCOCC1
[1]
  solubility: > 55.2 mM
HCT-116 [2]
  IC50: 2.8 mM
HCT-116 [3]
  Ratio IC50: 0.8
HCT-116 [4]
  Ratio: 8
HCT-116 [5]
  Ratio: 1.68
HCT-116 [6]
  fold change (FC): 1.2
HCT-116 [7]
  Ratio: 28
HCT-116 [8]
  fold change (FC): 3.96
HCT-116 [9]
  Activity: Non-Toxic

## O=[N+]([O-])c1cncn1CCS(=O)(=O)NCCO
[1]
  solubility: 69.3 mM (≈ 18.3 mg/mL)
HCT-116 [2]
  IC50: 5.3 mM
HCT-116 [3]
  Ratio IC50: 2
HCT-116 [4]
  Ratio: 282
HCT-116 [10]
  Ratio: 1.81
HCT-116 [11]
  fold change (FC): 1.23
HCT-116 [12]
  Ratio: 163
HCT-116 [13]
  fold change (FC): 12.1
HCT-116 [9]
  Activity: Non-Toxic

## COCCNS(=O)(=O)CCn1c([N+](=O)[O-])cnc1C
HCT-116 [14]
  Ratio: 4.8
HCT-116 [15]
  fold change (FC): 0.58
HCT-116 [9]
  Activity: Non-Toxic

## Cc1ncc([N+](=O)[O-])n1CCS(=O)(=O)NCCN1CCCCC1
HCT-116 [16]
  Ratio: 24
HCT-116 [17]
  fold change (FC): 2.36
HCT-116 [9]
  Activity: Non-Toxic

From ChEMBL document CHEMBL4033777, “Next-Generation Hypoxic Cell Radiosensitizers: Nitroimidazole Alkylsulfonamides” (J Med Chem, 2018)
